Measurements gathered from unrelated publications.
Protocols differ between the studies behind these lines.
Organism: Severe acute respiratory syndrome coronavirus 2

COc1cc(Nc2c(C#N)cnc3cc(OCCCN4CCN(C)CC4)c(OC)cc23)c(Cl)cc1Cl
IC50 (viral replication, inhibitor; Huh-7): 0.02 µM

CC(C)(C)OC(=O)N[C@H]1CCCCC/C=C\[C@@H]2C[C@@]2(C(=O)NS(=O)(=O)C2CC2)NC(=O)[C@@H]2C[C@@H](OC(=O)N3Cc4cccc(F)c4C3)CN2C1=O
IC50 (viral replication; HEK-293T): > 50 µM

CC(CN1c2ccccc2Sc2ccccc21)N(C)C (stereo not drawn)
IC50 (viral replication, inhibitor; Vero C1008): 9.21 µM

COCCCC/C(=N\OCCN)c1ccc(C(F)(F)F)cc1
IC50 (viral replication, inhibitor; A549-ACE2): 2.09 µM

C[C@]12C=CC(=O)C=C1CC[C@@H]1[C@@H]2[C@@H](O)C[C@@]2(C)[C@H]1C[C@H]1O[C@@H](C3CCCCC3)O[C@]12C(=O)CO
IC50 (viral replication; VeroE6/TMPRSS2): 8.1 µM

CCN(CC)CCO[C@H]1CC[C@@]2(C)C(=CC[C@@H]3[C@@H]2CC[C@]2(C)C(=O)CC[C@@H]32)C1
IC50 (viral replication; Vero C1008): 2.4 µM

CCN(CCO)CCCC(C)Nc1ccnc2cc(Cl)ccc12 (stereo not drawn)
IC50 (viral replication, inhibitor; Vero C1008): 9.21 µM

CC(=O)OC[C@H]1O[C@@H](Sc2nc(N)c(C(=O)Nc3ccc(Cl)cc3)c(=S)[nH]2)[C@H](OC(C)=O)[C@@H](OC(C)=O)[C@@H]1OC(C)=O
IC50 (viral replication; Vero C1008; 72 h): 77.4 µM

COc1ccc(CN2CCN(Cc3ccccc3)CC2)cc1
IC50 (viral replication; Vero C1008): 1.58 µM

CC[C@@H]1C[C@]1(NC(=O)[C@@H]1C[C@@H]2CN1C(=O)[C@H](C(C)(C)C)NC(=O)OCC(C)(C)CCCCc1cccc3c1CN(C3)C(=O)O2)C(=O)NS(=O)(=O)C1CC1
IC50 (viral replication; HEK-293T): 3 µM

Nc1nc(S[C@@H]2O[C@H](CO)[C@@H](O)[C@H](O)[C@H]2O)[nH]c(=S)c1C(=O)Nc1ccccc1
IC50 (viral replication; Vero C1008; 72 h): 47.8 µM

CCN(CC)CCCC(C)Nc1ccnc2cc(Cl)ccc12 (stereo not drawn)
IC50 (viral replication, inhibitor; Vero C1008): 42 µM

NC(=O)c1ncn([C@@H]2O[C@H](CO)[C@@H](O)[C@H]2O)n1
IC50 (viral replication, inhibitor; Vero C1008): > 10 µM

CCCCCCCCCCCCCCCC(=O)N[C@H]1C[C@@H](O)[C@@H](O)NC(=O)[C@@H]2[C@@H](O)[C@@H](C)CN2C(=O)[C@H]([C@@H](C)O)NC(=O)[C@H]([C@H](O)[C@@H](O)c2ccc(O)cc2)NC(=O)[C@@H]2C[C@@H](O)CN2C(=O)[C@H]([C@@H](C)O)NC1=O
IC50 (viral replication, inhibitor; Vero; 24 h): 1.3 µg/mL

Cc1ccc(NC(=O)c2c(N)nc(S[C@@H]3O[C@H](CO)[C@@H](O)[C@H](O)[C@H]3O)[nH]c2=S)cc1
IC50 (viral replication; Vero C1008; 72 h): 73.7 µM

Nc1c2ccccc2nc2ccccc12
IC50 (viral replication, inhibitor; Calu-3; 40 h): 4.44 µM

COc1ccc([C@@H]2Sc3ccccc3N(CCN(C)C)C(=O)[C@@H]2OC(C)=O)cc1
IC50 (viral replication, inhibitor; Vero C1008): > 45 µM

CCN(CC)CCOc1ccc2c(c1)C(=O)c1cc(OCCN(CC)CC)ccc1-2
IC50 (viral replication, inhibitor; Vero; 24 h): 79.2 µM

O=C1CCC(N2C(=O)c3ccccc3C2=O)C(=O)N1 (stereo not drawn)
IC50 (viral replication, inhibitor; Huh-7): > 2 µM

CCN(CC)CCOc1ccc(C(O)(Cc2ccc(Cl)cc2)c2ccc(C)cc2)cc1 (stereo not drawn)
IC50 (viral replication, inhibitor; Vero C1008): 4.68 µM

Nc1nc2nc[nH]c2c(=S)[nH]1
IC50 (viral replication, inhibitor; Huh-7): 0.178 µM

CN1[C@@H]2CC[C@H]1C[C@@H](OC(c1ccccc1)c1ccc(Cl)cc1)C2 (stereo partly drawn)
IC50 (cytopathic effect; Vero C1008; 72 h): 8.9 µM

COc1c(O)cc2oc(-c3ccccc3)cc(=O)c2c1O
IC50 (viral replication, inhibitor; Vero C1008): 15.1 µM

CC[C@@H](C)[C@@H]1NC(=O)[C@@H]2CCCN2C(=O)[C@H](Cc2ccccc2)N(C)C(=O)[C@H](Cc2ccccc2)NC(=O)[C@H](C(C)C)N(C)C(=O)[C@@H]([C@H](C)CC)OC(=O)[C@H](C(C)(C)O)N(C)C(=O)[C@H](CC(C)C)NC(=O)[C@H](C(C)C)N(C)C1=O
IC50 (viral replication, inhibitor; Calu-3; 40 h): 4.53 µM

C[C@@H]1O[C@@H](O[C@H]2C[C@@H](O)[C@]3(CO)[C@H]4[C@H](O)C[C@]5(C)[C@@H](C6=CC(=O)OC6)CC[C@]5(O)[C@@H]4CC[C@]3(O)C2)[C@H](O)[C@H](O)[C@H]1O
IC50 (viral replication, inhibitor; Vero C1008): 0.03 µM

CCOP(=O)(OCC)N1C/C(=C\c2ccc(F)cc2)C(=O)C2(C1)C(c1ccc(F)cc1)CN(C)C21C(=O)Nc2ccc(Cl)cc21 (stereo not drawn)
IC50 (viral replication, inhibitor; Vero C1008; 72 h): 13.5 µM

CN(C)CCCN1c2ccccc2Sc2ccc(Cl)cc21
IC50 (viral replication, inhibitor; A549-ACE2): 2.24 µM

Cc1cccc(/C=N/Nc2cc(N3CCOCC3)nc(OCCc3ccccn3)n2)c1
IC50 (viral replication, inhibitor; Vero C1008): 0.012 µM

COc1c(C)c2c(c(O)c1C/C=C(\C)CCC(=O)OCCN1CCOCC1)C(=O)OC2
IC50 (viral replication, inhibitor; Calu-3; 40 h): 2.15 µM

Nc1nc(S)[nH]c(=S)c1C(=O)Nc1ccccc1
IC50 (viral replication; Vero C1008; 72 h): 341 µM

CC(C)c1nc(CN(C)C(=O)N[C@H](C(=O)N[C@@H](Cc2ccccc2)C[C@H](O)[C@H](Cc2ccccc2)NC(=O)OCc2cncs2)C(C)C)cs1
IC50 (viral replication, inhibitor; Vero C1008): 11.7 to 19.9 µM

CNc1ccc2oc(C[C@H]3O[C@@]4(CC[C@H]3C)O[C@H]([C@H](C)C(=O)c3ccc[nH]3)[C@H](C)C[C@H]4C)nc2c1C(=O)O
IC50 (viral replication, inhibitor; Calu-3; 40 h): 1.55 µM

CC(=O)OC[C@H]1O[C@@H](Sc2nc(N)c(C(=O)Nc3ccccc3)c(=S)[nH]2)[C@H](OC(C)=O)[C@@H](OC(C)=O)[C@H]1OC(C)=O
IC50 (viral replication; Vero C1008; 72 h): 86 µM

COc1cc2c(cc1OC)CN(CCc1ccc(NC(=O)c3cccc4c(=O)c5cccc(OC)c5[nH]c34)cc1)CC2
IC50 (viral replication, inhibitor; A549-ACE2): 3.89 µM

C[C@H](Nc1nc(N2CCNCC2)nc2ccccc12)c1ccccc1
IC50 (cytopathic effect; Vero C1008; 72 h): 10 µM

Nc1nc(S[C@@H]2O[C@H](CO)[C@H](O)[C@H](O)[C@H]2O)[nH]c(=S)c1C(=O)Nc1ccc(Cl)cc1
IC50 (viral replication; Vero C1008; 72 h): 15.4 µM

CC(C)[N+]1(C)[C@@H]2CC[C@H]1C[C@@H](OC(=O)C(CO)c1ccccc1)C2 (stereo partly drawn)
IC50 (viral replication, inhibitor; Huh-7): 0.056 µM

CC[C@H](C)C[C@H](C)CCCCCCCCC(=O)N[C@H]1C[C@@H](O)[C@@H](NCCN)NC(=O)[C@@H]2[C@@H](O)CCN2C(=O)[C@H]([C@H](O)CCN)NC(=O)[C@H]([C@H](O)[C@@H](O)c2ccc(O)cc2)NC(=O)[C@@H]2C[C@@H](O)CN2C(=O)[C@H]([C@@H](C)O)NC1=O
IC50 (viral replication, inhibitor; Vero; 24 h): > 200 µg/mL

Fc1ccc([C@@H]2CCNC[C@H]2COc2ccc3c(c2)OCO3)cc1
IC50 (viral replication; Vero C1008): 3.55 µM

CC(C)(C)[C@@H]1NC(=O)O[C@@H]2CCC[C@H]2OC/C=C/C(F)(F)c2nc3ccccc3nc2O[C@@H]2C[C@@H](C(=O)N[C@]3(C(=O)NS(=O)(=O)C4(C)CC4)C[C@H]3C(F)F)N(C2)C1=O
IC50 (viral replication; HEK-293T): > 50 µM

CCN(C)C(=O)Oc1cccc([C@H](C)N(C)C)c1
IC50 (viral replication, inhibitor; Huh-7): > 2 µM

CCOP(=O)(OCC)N1C/C(=C\c2ccccc2)C(=O)C2(C1)C(c1ccccc1)CN(C)C21C(=O)Nc2ccc(Cl)cc21 (stereo not drawn)
IC50 (viral replication, inhibitor; Vero C1008; 72 h): 10.4 µM

COC(=O)c1ccc2c(c1)NC(=O)/C2=C(\Nc1ccc(N(C)C(=O)CN2CCN(C)CC2)cc1)c1ccccc1
IC50 (viral replication, inhibitor; Huh-7): > 2 µM

CC(C)(C)CC(C)(C)c1ccc(O)c(Cc2ccc(Cl)cc2Cl)c1
IC50 (viral replication, inhibitor; Calu-3; 40 h): 3.26 µM

CCN(CC)CCOc1ccc(C(O)(Cc2ccc(Cl)cc2)c2ccc(C)cc2)cc1 (stereo not drawn)
IC50 (viral replication; Vero C1008): 0.759 µM

CCN(CC)CCNC(=O)c1cc(Cl)c(N)cc1OC
IC50 (viral replication, inhibitor; Huh-7): 0.468 µM

Fc1ccc(-n2cc(CCCCN3CCC4(CC3)OCc3ccccc34)c3ccccc32)cc1
IC50 (viral replication, inhibitor; A549-ACE2): 2.04 µM

N=C(N)NCCN1CCCCCCC1
IC50 (viral replication, inhibitor; Huh-7): > 2 µM
